{"source": "ChEMBL document CHEMBL5705898", "about": "(Proc Natl Acad Sci U S A, 2014)", "key": {"Homo sapiens [1]": {"organism": "Homo sapiens", "assay": "Inhibition of Na+/K+ ATPase (unknown origin) at 10 uM relative to control"}, "[2]": {"assay": "Inhibition of SETD7 V274E mutant (unknown origin) using biotinylated H3 (1-25) peptide as substrate incubated for 1 hrs in presence of 3H-SAM by radioactivity based assay", "design": "species or system Homo sapiens", "in_short": "(§1)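 Scintillation proximity assay on recombinant E. coli-expressed human SETD7(1–366) mutant forms. Read-out was incorporation of the ³H-methyl group from ³H-SAM into histone H3(1–25) peptide, with 2 µM SAM, 2 µM H3(1–25) and 2 nM enzyme. IC50 is given as the mean ± SD of triplicate runs.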"}, "[3]": {"target": "cGMP-specific 3',5'-cyclic phosphodiesterase (Homo sapiens) (UniProt O76074)", "assay": "Inhibition of human PDE5 at 10 uM relative to control"}, "[4]": {"target": "B2 bradykinin receptor (Homo sapiens) (UniProt P30411)", "assay": "Inhibition of human B2 receptor at 10 uM relative to control"}, "[5]": {"target": "Insulin receptor (Homo sapiens) (UniProt P06213)", "assay": "Inhibition of human IRK (InsR) at 10 uM relative to control"}, "Homo sapiens [6]": {"organism": "Homo sapiens", "assay": "Inhibition of GABA-gated Cl- channel (unknown origin) at 10 uM relative to control"}, "[7]": {"target": "Prostaglandin G/H synthase 1 (Homo sapiens) (UniProt P23219)", "sequence (P23219 whole entry)": "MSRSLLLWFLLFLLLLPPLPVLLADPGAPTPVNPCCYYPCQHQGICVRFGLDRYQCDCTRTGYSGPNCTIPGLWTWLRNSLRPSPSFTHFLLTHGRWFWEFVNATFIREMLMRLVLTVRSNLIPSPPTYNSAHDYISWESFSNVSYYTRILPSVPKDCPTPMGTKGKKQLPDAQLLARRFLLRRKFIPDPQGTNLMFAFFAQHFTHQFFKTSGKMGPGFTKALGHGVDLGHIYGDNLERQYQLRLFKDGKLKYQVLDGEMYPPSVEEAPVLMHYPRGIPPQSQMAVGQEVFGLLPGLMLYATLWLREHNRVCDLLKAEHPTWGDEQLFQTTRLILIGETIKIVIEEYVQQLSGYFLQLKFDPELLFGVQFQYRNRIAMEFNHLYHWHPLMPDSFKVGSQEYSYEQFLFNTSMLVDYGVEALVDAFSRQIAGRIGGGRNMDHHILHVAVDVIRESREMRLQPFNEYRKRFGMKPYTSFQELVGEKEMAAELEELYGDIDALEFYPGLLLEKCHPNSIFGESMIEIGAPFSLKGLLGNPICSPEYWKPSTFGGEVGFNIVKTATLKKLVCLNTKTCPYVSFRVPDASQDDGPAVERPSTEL", "assay": "Inhibition of human COX1 at 10 uM relative to control"}, "[8]": {"target": "Delta-type opioid receptor (Homo sapiens) (UniProt P41143)", "assay": "Inhibition of human delta 2 opioid receptor at 10 uM relative to control"}, "[9]": {"target": "Substance-K receptor (Homo sapiens) (UniProt P21452)", "assay": "Inhibition of human NK2 receptor at 10 uM relative to control"}, "Homo sapiens [10]": {"organism": "Homo sapiens", "assay": "Inhibition of SKCa channel (unknown origin) at 10 uM relative to control"}, "[11]": {"target": "Neuronal acetylcholine receptor; alpha4/beta2 (Homo sapiens) (UniProt P17787+P43681)", "assay": "Inhibition of human N neuronal alpha4 beta2 receptor at 10 uM relative to control", "assay_type": "protein-complex assay"}, "[12]": {"assay": "Inhibition of SETD7 H252W mutant (unknown origin) using biotinylated H3 (1-25) peptide as substrate incubated for 1 hrs in presence of 3H-SAM by radioactivity based assay", "design": "species or system Homo sapiens", "in_short": "as §1"}, "[13]": {"target": "3',5'-cyclic-AMP phosphodiesterase 4D (Homo sapiens) (UniProt Q08499)", "assay": "Inhibition of human PDE4D2 at 10 uM relative to control"}, "[14]": {"target": "Alpha-1A adrenergic receptor (Homo sapiens) (UniProt P35348)", "sequence (P35348 whole entry)": "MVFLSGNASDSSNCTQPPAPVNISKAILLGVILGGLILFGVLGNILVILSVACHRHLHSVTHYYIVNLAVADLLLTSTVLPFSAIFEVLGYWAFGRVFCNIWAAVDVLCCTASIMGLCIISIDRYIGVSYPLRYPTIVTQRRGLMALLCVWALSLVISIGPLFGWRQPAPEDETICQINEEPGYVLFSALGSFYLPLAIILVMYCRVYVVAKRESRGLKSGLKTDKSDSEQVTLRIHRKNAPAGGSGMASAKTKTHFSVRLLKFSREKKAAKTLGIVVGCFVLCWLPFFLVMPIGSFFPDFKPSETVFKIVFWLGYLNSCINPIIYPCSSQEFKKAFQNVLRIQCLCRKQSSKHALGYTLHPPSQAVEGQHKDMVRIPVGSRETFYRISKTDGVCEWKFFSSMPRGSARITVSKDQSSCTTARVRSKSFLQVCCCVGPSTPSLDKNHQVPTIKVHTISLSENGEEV", "assay": "Inhibition of human alpha 1A receptor at 10 uM relative to control"}, "[15]": {"target": "Melanocortin receptor 3 (Homo sapiens) (UniProt P41968)", "sequence (P41968 whole entry)": "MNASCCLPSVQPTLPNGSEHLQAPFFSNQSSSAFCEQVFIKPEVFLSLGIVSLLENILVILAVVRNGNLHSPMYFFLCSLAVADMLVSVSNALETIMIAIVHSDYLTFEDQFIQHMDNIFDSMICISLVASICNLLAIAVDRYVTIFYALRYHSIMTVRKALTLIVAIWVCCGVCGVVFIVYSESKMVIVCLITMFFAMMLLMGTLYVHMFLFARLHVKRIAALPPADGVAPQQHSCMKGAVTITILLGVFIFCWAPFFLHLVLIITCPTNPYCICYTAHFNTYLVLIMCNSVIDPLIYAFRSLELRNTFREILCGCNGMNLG", "assay": "Inhibition of human MC3 receptor at 10 uM relative to control"}, "[16]": {"target": "Prostaglandin G/H synthase 2 (Homo sapiens) (UniProt P35354)", "assay": "Inhibition of human COX2 at 10 uM relative to control"}, "[17]": {"target": "cGMP-inhibited 3',5'-cyclic phosphodiesterase 3B (Homo sapiens) (UniProt Q13370)", "assay": "Inhibition of human PDE3B at 10 uM relative to control"}, "[18]": {"target": "Adenosine receptor A3 (Homo sapiens) (UniProt P0DMS8)", "sequence (P0DMS8 whole entry)": "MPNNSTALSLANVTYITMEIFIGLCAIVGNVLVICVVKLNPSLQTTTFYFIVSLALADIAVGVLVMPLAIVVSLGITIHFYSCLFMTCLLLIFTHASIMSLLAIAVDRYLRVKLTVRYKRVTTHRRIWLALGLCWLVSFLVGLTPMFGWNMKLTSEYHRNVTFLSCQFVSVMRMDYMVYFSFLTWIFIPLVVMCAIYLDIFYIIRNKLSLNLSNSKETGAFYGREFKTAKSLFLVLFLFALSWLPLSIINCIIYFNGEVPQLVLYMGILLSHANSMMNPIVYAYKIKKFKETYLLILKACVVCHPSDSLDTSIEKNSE", "assay": "Inhibition of human A3 receptor at 10 uM relative to control"}, "[19]": {"target": "Beta-2 adrenergic receptor (Homo sapiens) (UniProt P07550)", "sequence (P07550 whole entry, looked up)": "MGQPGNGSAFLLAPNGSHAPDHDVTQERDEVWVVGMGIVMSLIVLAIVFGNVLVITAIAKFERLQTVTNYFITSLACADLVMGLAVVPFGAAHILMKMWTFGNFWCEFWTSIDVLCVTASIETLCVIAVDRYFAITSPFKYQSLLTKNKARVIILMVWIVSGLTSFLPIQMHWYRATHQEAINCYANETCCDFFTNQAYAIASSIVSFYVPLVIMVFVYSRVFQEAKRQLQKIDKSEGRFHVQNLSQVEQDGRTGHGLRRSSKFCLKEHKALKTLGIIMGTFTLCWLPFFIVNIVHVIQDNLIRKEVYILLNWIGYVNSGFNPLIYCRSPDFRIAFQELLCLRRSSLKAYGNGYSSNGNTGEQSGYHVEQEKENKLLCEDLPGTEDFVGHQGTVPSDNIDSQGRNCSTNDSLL", "assay": "Inhibition of human beta 2 receptor at 10 uM relative to control"}, "MCF7": {"tested_on": "MCF7", "assay": "Cytotoxicity against human MCF7 cells assessed as reduction in cell viability at <50 uM by alamar blue assay", "assay_type": "toxicity, cell-based", "conditions": "mcf7, 50 µM"}, "Motilin receptor [20]": {"target": "T1, Motilin receptor (Homo sapiens, UniProt O43193)", "T1 sequence (O43193 whole entry)": "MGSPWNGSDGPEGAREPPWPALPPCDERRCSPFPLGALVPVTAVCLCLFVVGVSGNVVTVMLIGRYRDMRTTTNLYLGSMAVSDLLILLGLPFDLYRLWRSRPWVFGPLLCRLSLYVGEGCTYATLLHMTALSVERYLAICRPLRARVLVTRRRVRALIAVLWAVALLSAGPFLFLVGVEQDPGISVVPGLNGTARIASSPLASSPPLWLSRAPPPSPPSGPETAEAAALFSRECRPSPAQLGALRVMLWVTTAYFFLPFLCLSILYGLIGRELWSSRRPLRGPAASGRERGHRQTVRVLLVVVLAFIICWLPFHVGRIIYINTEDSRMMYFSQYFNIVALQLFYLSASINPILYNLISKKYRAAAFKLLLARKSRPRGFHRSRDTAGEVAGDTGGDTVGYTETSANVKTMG", "assay": "Inhibition of human motilin receptor at 10 uM relative to control"}, "[21]": {"target": "Melatonin receptor type 1A (Homo sapiens) (UniProt P48039)", "assay": "Inhibition of human MT1 at 10 uM relative to control"}, "HFF": {"tested_on": "HFF", "assay": "Cytotoxicity against HFF cells assessed as reduction in cell viability at <50 uM by alamar blue assay", "assay_type": "toxicity, cell-based", "conditions": "human"}, "[22]": {"target": "Tyrosine-protein kinase ZAP-70 (Homo sapiens) (UniProt P43403)", "assay": "Inhibition of human ZAP70 kinase at 10 uM relative to control"}, "[23]": {"target": "D(1A) dopamine receptor (Homo sapiens) (UniProt P21728)", "assay": "Inhibition of human D1 receptor at 10 uM relative to control"}, "[24]": {"target": "Corticotropin-releasing factor receptor 1 (Homo sapiens) (UniProt P34998)", "assay": "Inhibition of human CRF1 receptor at 10 uM relative to control"}, "[25]": {"assay": "Inhibition of SETD7 D256A mutant (unknown origin) using biotinylated H3 (1-25) peptide as substrate incubated for 1 hrs in presence of 3H-SAM by radioactivity based assay", "design": "species or system Homo sapiens", "in_short": "as §1"}, "[26]": {"target": "Alpha-1B adrenergic receptor (Homo sapiens) (UniProt P35368)", "assay": "Inhibition of human alpha 1B receptor at 10 uM relative to control"}, "[27]": {"target": "5-hydroxytryptamine receptor 2A (Homo sapiens) (UniProt P28223)", "assay": "Inhibition of human 5-HT2A receptor at 10 uM relative to control"}, "[28]": {"target": "Alpha-2B adrenergic receptor (Homo sapiens) (UniProt P18089)", "assay": "Inhibition of human alpha 2B receptor at 10 uM relative to control"}, "[29]": {"target": "Calcium/calmodulin-dependent protein kinase type II subunit alpha (Homo sapiens) (UniProt Q9UQM7)", "assay": "Inhibition of human CaMK2alpha at 10 uM relative to control"}, "[30]": {"assay": "Stability of compound in cell media by MS-LC analysis", "assay_type": "physicochemical"}, "Motilin receptor [31]": {"target": "T1, Motilin receptor", "assay": "Inhibition of human motilin receptor"}, "[32]": {"target": "5-hydroxytryptamine receptor 1B (Homo sapiens) (UniProt P28222)", "assay": "Inhibition of 5-HT1B receptor (unknown origin) at 10 uM relative to control"}, "[33]": {"target": "Human immunodeficiency virus type 1 protease (Human immunodeficiency virus 1) (UniProt Q72874)", "assay": "Inhibition of HIV-1 protease at 10 uM relative to control"}, "[34]": {"target": "Nitric oxide synthase, inducible (Homo sapiens) (UniProt P35228)", "sequence (P35228 whole entry)": "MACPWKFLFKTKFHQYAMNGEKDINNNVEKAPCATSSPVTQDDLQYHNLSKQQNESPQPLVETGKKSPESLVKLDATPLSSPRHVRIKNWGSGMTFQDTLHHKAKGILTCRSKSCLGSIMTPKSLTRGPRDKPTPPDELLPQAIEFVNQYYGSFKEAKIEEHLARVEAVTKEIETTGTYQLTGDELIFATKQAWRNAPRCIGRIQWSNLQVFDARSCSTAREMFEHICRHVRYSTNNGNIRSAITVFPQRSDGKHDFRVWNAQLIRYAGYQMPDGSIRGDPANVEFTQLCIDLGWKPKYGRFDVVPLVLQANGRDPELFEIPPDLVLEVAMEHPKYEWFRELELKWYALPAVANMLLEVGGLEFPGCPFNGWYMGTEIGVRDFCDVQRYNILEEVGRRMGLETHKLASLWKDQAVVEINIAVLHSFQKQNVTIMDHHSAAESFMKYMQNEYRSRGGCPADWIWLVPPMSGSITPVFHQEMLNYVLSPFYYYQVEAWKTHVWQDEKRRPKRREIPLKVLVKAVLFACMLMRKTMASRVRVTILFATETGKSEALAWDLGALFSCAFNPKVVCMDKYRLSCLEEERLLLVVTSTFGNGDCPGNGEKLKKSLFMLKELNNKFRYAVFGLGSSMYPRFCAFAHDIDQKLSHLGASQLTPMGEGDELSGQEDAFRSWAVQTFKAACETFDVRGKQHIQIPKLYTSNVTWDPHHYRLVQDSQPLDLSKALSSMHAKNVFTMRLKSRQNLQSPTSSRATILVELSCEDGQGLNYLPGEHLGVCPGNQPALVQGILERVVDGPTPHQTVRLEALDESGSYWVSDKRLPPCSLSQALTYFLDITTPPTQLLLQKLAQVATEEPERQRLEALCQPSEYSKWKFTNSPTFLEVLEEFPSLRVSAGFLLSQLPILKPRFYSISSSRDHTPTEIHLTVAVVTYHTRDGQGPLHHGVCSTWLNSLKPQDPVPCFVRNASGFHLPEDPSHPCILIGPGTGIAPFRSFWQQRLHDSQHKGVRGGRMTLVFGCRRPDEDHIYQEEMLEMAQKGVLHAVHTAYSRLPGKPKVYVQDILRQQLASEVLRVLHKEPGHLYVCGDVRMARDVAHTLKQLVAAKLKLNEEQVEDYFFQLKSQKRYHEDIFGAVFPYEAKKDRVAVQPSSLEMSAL", "assay": "Inhibition of inducible NOS (unknown origin) at 10 uM relative to control"}, "[35]": {"target": "Glucocorticoid receptor (Homo sapiens) (UniProt P04150)", "sequence (P04150 whole entry)": "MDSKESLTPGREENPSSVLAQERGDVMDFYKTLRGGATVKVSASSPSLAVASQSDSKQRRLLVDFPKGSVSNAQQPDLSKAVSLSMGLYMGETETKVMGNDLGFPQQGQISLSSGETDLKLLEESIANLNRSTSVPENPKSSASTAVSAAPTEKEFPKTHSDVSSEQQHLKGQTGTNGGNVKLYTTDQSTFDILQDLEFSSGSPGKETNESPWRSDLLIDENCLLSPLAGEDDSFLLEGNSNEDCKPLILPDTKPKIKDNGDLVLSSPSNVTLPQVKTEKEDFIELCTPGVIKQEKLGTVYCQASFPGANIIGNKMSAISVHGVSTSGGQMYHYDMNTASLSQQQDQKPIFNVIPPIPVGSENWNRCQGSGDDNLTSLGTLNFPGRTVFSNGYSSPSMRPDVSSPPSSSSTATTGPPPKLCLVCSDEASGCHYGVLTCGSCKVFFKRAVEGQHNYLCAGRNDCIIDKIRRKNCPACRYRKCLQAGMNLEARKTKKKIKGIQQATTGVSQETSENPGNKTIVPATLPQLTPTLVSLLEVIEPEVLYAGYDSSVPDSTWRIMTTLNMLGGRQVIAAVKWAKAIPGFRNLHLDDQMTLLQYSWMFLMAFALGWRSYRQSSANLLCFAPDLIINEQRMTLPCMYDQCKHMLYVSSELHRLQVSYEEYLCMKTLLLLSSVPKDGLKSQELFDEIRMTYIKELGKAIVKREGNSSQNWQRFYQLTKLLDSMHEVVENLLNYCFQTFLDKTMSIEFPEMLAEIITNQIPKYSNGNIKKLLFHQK", "assay": "Inhibition of human GR at 10 uM relative to control"}, "[36]": {"target": "Somatostatin receptor type 4 (Homo sapiens) (UniProt P31391)", "assay": "Inhibition of human sst4 at 10 uM relative to control"}, "[37]": {"target": "Sodium-dependent serotonin transporter (Homo sapiens) (UniProt P31645)", "assay": "Inhibition of human 5-HT transporter at 10 uM relative to control"}, "[38]": {"target": "Apelin receptor (Homo sapiens) (UniProt P35414)", "assay": "Inhibition of human APJ at 10 uM relative to control"}, "[39]": {"target": "Prostacyclin receptor (Homo sapiens) (UniProt P43119)", "sequence (P43119 whole entry)": "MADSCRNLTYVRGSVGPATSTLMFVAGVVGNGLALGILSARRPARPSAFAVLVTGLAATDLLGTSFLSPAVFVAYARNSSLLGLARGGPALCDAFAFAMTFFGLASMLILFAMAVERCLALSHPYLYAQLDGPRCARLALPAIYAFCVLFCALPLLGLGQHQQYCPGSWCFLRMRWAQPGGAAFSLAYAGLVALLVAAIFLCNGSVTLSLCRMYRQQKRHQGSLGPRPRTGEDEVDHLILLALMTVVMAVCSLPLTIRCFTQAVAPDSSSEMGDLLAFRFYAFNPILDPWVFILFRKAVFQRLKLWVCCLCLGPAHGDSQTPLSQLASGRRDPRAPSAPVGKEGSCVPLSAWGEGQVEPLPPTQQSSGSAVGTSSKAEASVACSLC", "assay": "Inhibition of human IP (PGI2) receptor at 10 uM relative to control"}, "[40]": {"target": "Leukotriene B4 receptor 1 (Homo sapiens) (UniProt Q15722)", "assay": "Inhibition of human BLT1 at 10 uM relative to control"}}}
{"smiles": "O=C([C@@H](Cc1cccc(C(F)(F)F)c1)NS(=O)(=O)c1cc(F)c2c(c1)CCNC2)N1CCCC1", "values": [{"measurement": "inhibition", "setting": "Homo sapiens [1]", "result": 5, "unit": "%"}, {"measurement": "IC50", "setting": "[2]", "result": 10.8, "unit": "µM"}, {"measurement": "inhibition", "setting": "[3]", "result": 1, "unit": "%"}, {"measurement": "inhibition", "setting": "[4]", "result": 0, "unit": "%"}, {"measurement": "inhibition", "setting": "[5]", "result": 0, "unit": "%"}, {"measurement": "inhibition", "setting": "Homo sapiens [6]", "result": 28, "unit": "%"}, {"measurement": "inhibition", "setting": "[7]", "result": 4, "unit": "%"}, {"measurement": "inhibition", "setting": "[8]", "result": 47, "unit": "%"}, {"measurement": "inhibition", "setting": "[9]", "result": 28, "unit": "%"}, {"measurement": "inhibition", "setting": "Homo sapiens [10]", "result": 5, "unit": "%"}, {"measurement": "inhibition", "setting": "[11]", "result": -4, "unit": "%"}, {"measurement": "IC50", "setting": "[12]", "result": 2.63, "unit": "µM"}, {"measurement": "inhibition", "setting": "[13]", "result": 1, "unit": "%"}, {"measurement": "inhibition", "setting": "[14]", "result": -3, "unit": "%"}, {"measurement": "inhibition", "setting": "[15]", "result": 7, "unit": "%"}, {"measurement": "inhibition", "setting": "[16]", "result": -8, "unit": "%"}, {"measurement": "inhibition", "setting": "[17]", "result": -5, "unit": "%"}, {"measurement": "inhibition", "setting": "[18]", "result": 12, "unit": "%"}, {"measurement": "inhibition", "setting": "[19]", "result": -4, "unit": "%"}, {"measurement": "Activity", "setting": "MCF7", "result": "Non-Toxic"}, {"measurement": "inhibition", "setting": "Motilin receptor [20]", "result": 55, "unit": "%"}, {"measurement": "inhibition", "setting": "[21]", "result": 7, "unit": "%"}, {"measurement": "Activity", "setting": "HFF", "result": "Non-Toxic"}, {"measurement": "inhibition", "setting": "[22]", "result": 13, "unit": "%"}, {"measurement": "inhibition", "setting": "[23]", "result": 0, "unit": "%"}, {"measurement": "inhibition", "setting": "[24]", "result": -7, "unit": "%"}, {"measurement": "IC50", "setting": "[25]", "result": 1.2, "unit": "µM"}, {"measurement": "inhibition", "setting": "[26]", "result": 29, "unit": "%"}, {"measurement": "inhibition", "setting": "[27]", "result": 3, "unit": "%"}, {"measurement": "inhibition", "setting": "[28]", "result": 79, "unit": "%"}, {"measurement": "inhibition", "setting": "[29]", "result": 6, "unit": "%"}, {"measurement": "Stability", "setting": "[30]", "result": "Stable"}, {"measurement": "IC50", "setting": "Motilin receptor [31]", "result": 7.2, "unit": "µM"}, {"measurement": "inhibition", "setting": "[32]", "result": 7, "unit": "%"}, {"measurement": "inhibition", "setting": "[33]", "result": -4, "unit": "%"}, {"measurement": "inhibition", "setting": "[34]", "result": -7, "unit": "%"}, {"measurement": "inhibition", "setting": "[35]", "result": 5, "unit": "%"}, {"measurement": "inhibition", "setting": "[36]", "result": 27, "unit": "%"}, {"measurement": "inhibition", "setting": "[37]", "result": 9, "unit": "%"}, {"measurement": "inhibition", "setting": "[38]", "result": -5, "unit": "%"}, {"measurement": "inhibition", "setting": "[39]", "result": -7, "unit": "%"}, {"measurement": "inhibition", "setting": "[40]", "result": -8, "unit": "%"}]}
